Data: ChEMBL document CHEMBL1153580, “Synthesis and pharmacological investigation of 3-(substituted 1-phenylethanone)-4-(substituted phenyl)-1, 2, 3, 4-tetrahydropyrimidine-5-carboxylates” (Eur J Med Chem, 2009)

Experiments:
Rattus norvegicus [1] = assay: Antihypertensive activity in Norwegian albino rat assessed as inhibition of DOCA salt-induced systolic blood pressure at 10 mg/kg, po after 15 mins by non-invasive tail-cuff method; type: functional; conditions: Artery, 0.25 h
Rattus norvegicus [2] = assay: Antihypertensive activity in Norwegian albino rat assessed as inhibition of DOCA salt-induced systolic blood pressure at 10 mg/kg, po after 240 mins by non-invasive tail-cuff method; type: functional; conditions: Artery, 4 h
Method in brief: (§1)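 Male rats (200–250 g), uninephrectomized under pentobarbital (50 mg/kg i.p.); one week later DOCA s.c. 30–50 mg/kg/week, with 1% w/v NaCl in drinking water. Groups of six, trained in restrainer, tail warmed at 33–34 °C. Compound in 0.5% CMC, 10 mg/kg orally. Systolic pressure read by tail-cuff before dosing and from 1 h after; three readings averaged. ANOVA.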

Rattus norvegicus [3] = assay: Antihypertensive activity in Norwegian albino rat assessed as inhibition of DOCA salt-induced systolic blood pressure at 10 mg/kg, po after 180 mins by non-invasive tail-cuff method; type: functional; conditions: Artery, 3 h; method in brief: as §1
Rattus norvegicus [4] = assay: Antihypertensive activity in Norwegian albino rat assessed as inhibition of DOCA salt-induced systolic blood pressure at 10 mg/kg, po after 30 mins by non-invasive tail-cuff method; type: functional; conditions: Artery, 0.5 h
Rattus norvegicus [5] = assay: Antiinflammatory activity in Norwegian albino rat assessed as inhibition of carrageenan-induced paw edema at 100 mg/kg, po after administered 60 mins prior to carrageenan-challenge measured after 1 hr; type: functional
Method in brief: (§2)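 Compound given orally as 100 mg/kg suspension in 0.5% CMC. 60 min later, carrageenan injected sub-plantar into the left hind paw. Paw volume measured within 30 s of injection, then at 1–5 h. % inhibition = [1−(Dt/Dc)]×100, where Dt and Dc are mean relative paw-volume changes in test and control. ANOVA.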

Rattus norvegicus [6] = assay: Antihypertensive activity in Norwegian albino rat assessed as inhibition of DOCA salt-induced diastolic blood pressure at 10 mg/kg, po after 15 mins by invasive carotid artery cannulation method; type: functional; conditions: 0.25 h
Method in brief: (§3)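 Male rats (200–250 g), uninephrectomized and given DOCA s.c. (30–50 mg/kg/week) with 1% NaCl drinking water. Anesthetized with pentobarbital (35 mg/kg i.p.); left carotid artery cannulated and exteriorized. After recovery and a baseline reading, compound given orally by feeding needle. Diastolic pressure recorded via transducer at 15, 30, 60, 120 and 180 min. Mean ± S.E.M.; repeated-measures ANOVA.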

Rattus norvegicus [7] = assay: Gastrointestinal toxicity in albino rat assessed as ulcerogenic index at 50 mg/kg, po; type: organism-based; design: dose 50 mg/kg, route oral; conditions: in vivo
Method in brief: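 Albino rats (150–200 g), six per group, food but not water withheld 24 h. Compound given p.o. at 50 mg/kg; controls received 1% methyl cellulose. Rats fed 17 h, then killed; stomach opened along greater curvature and examined under 4× magnifier. Lesions scored as large (>2 mm), small (1–2 mm) or punctiform (<1 mm). Severity index = treated mean score minus control mean score.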

Rattus norvegicus [8] = assay: Antihypertensive activity in Norwegian albino rat assessed as inhibition of DOCA salt-induced diastolic blood pressure at 10 mg/kg, po after 240 mins by invasive carotid artery cannulation method; type: functional; conditions: 4 h
Mus musculus = assay: Analgesic activity against acetic acid-induced writhing in Swiss albino mouse assessed as protection at 20 mg/kg, po; type: functional
Method in brief: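 Swiss albino mice (25–30 g), six per group, habituated 30 min individually in the test cage. Compound in 1% CMC given p.o. at 20 mg/kg. 1 h later, acetic acid injected i.p.; writhes (arching of back, body elongation, hind-limb extension) counted 5–15 min after injection. % inhibition = (n−n′)/n×100, where n and n′ are mean writhes in control and test.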

Rattus norvegicus [9] = assay: Antihypertensive activity in Norwegian albino rat assessed as inhibition of DOCA salt-induced systolic blood pressure at 10 mg/kg, po after 60 mins by non-invasive tail-cuff method; type: functional; conditions: Artery, 1 h; method in brief: as §1
Rattus norvegicus [10] = assay: Antihypertensive activity in Norwegian albino rat assessed as inhibition of DOCA salt-induced systolic blood pressure at 10 mg/kg, po after 300 mins by non-invasive tail-cuff method; type: functional; conditions: Artery, 5 h; method in brief: as §1
Rattus norvegicus [11] = assay: Antihypertensive activity in Norwegian albino rat assessed as inhibition of DOCA salt-induced systolic blood pressure at 10 mg/kg, po after 360 mins by non-invasive tail-cuff method; type: functional; conditions: Artery, 6 h; method in brief: as §1
Rattus norvegicus [12] = assay: Antiinflammatory activity in Norwegian albino rat assessed as inhibition of carrageenan-induced paw edema at 100 mg/kg, po after administered 60 mins prior to carrageenan-challenge measured after 3 hrs; type: functional; method in brief: as §2
Rattus norvegicus [13] = assay: Antiinflammatory activity in Norwegian albino rat assessed as inhibition of carrageenan-induced paw edema at 100 mg/kg, po after administered 60 mins prior to carrageenan-challenge measured after 5 hrs; type: functional; method in brief: as §2
Rattus norvegicus [14] = assay: Antihypertensive activity in Norwegian albino rat assessed as inhibition of DOCA salt-induced systolic blood pressure at 10 mg/kg, po after 420 mins by non-invasive tail-cuff method; type: functional; conditions: Artery, 7 h; method in brief: as §1
Rattus norvegicus [15] = assay: Antihypertensive activity in Norwegian albino rat assessed as inhibition of DOCA salt-induced diastolic blood pressure at 10 mg/kg, po after 180 mins by invasive carotid artery cannulation method; type: functional; conditions: 3 h; method in brief: as §3
Rattus norvegicus [16] = assay: Antihypertensive activity in Norwegian albino rat assessed as inhibition of DOCA salt-induced systolic blood pressure at 10 mg/kg, po after 480 mins by non-invasive tail-cuff method; type: functional; conditions: Artery, 8 h; method in brief: as §1
Rattus norvegicus [17] = assay: Antihypertensive activity in Norwegian albino rat assessed as inhibition of DOCA salt-induced diastolic blood pressure at 10 mg/kg, po after 30 mins by invasive carotid artery cannulation method; type: functional; conditions: 0.5 h; method in brief: as §3
Rattus norvegicus [18] = assay: Antihypertensive activity in Norwegian albino rat assessed as inhibition of DOCA salt-induced diastolic blood pressure at 10 mg/kg, po after 120 mins by invasive carotid artery cannulation method; type: functional; conditions: 2 h; method in brief: as §3
Rattus norvegicus [19] = assay: Antihypertensive activity in Norwegian albino rat assessed as inhibition of DOCA salt-induced systolic blood pressure at 10 mg/kg, po after 120 mins by non-invasive tail-cuff method; type: functional; conditions: Artery, 2 h; method in brief: as §1
Rattus norvegicus [20] = assay: Antihypertensive activity in Norwegian albino rat assessed as inhibition of DOCA salt-induced diastolic blood pressure at 10 mg/kg, po after 60 mins by invasive carotid artery cannulation method; type: functional; conditions: 1 h; method in brief: as §3

| Compound | inhibition in vivo at 10 mg/kg (Rattus norvegicus [1]) | inhibition in vivo at 10 mg/kg (Rattus norvegicus [2]) | inhibition in vivo at 10 mg/kg (Rattus norvegicus [3]) | inhibition in vivo at 10 mg/kg (Rattus norvegicus [4]) | inhibition in vivo at 100 mg/kg (Rattus norvegicus [5]) | inhibition in vivo at 10 mg/kg (Rattus norvegicus [6]) | UI (Rattus norvegicus [7]) | inhibition in vivo at 10 mg/kg (Rattus norvegicus [8]) | Activity (Mus musculus) | inhibition in vivo at 10 mg/kg (Rattus norvegicus [9]) | inhibition in vivo at 10 mg/kg (Rattus norvegicus [10]) | inhibition in vivo at 10 mg/kg (Rattus norvegicus [11]) | inhibition in vivo at 100 mg/kg (Rattus norvegicus [12]) | inhibition in vivo at 100 mg/kg (Rattus norvegicus [13]) | inhibition in vivo at 10 mg/kg (Rattus norvegicus [14]) | inhibition in vivo at 10 mg/kg (Rattus norvegicus [15]) | inhibition in vivo at 10 mg/kg (Rattus norvegicus [16]) | inhibition in vivo at 10 mg/kg (Rattus norvegicus [17]) | inhibition in vivo at 10 mg/kg (Rattus norvegicus [18]) | inhibition in vivo at 10 mg/kg (Rattus norvegicus [19]) | other results |
| --- | --- | --- | --- | --- | --- | --- | --- | --- | --- | --- | --- | --- | --- | --- | --- | --- | --- | --- | --- | --- | --- |
| CCOC(=O)C1=C(C)NC(OC)N(CC(=O)c2ccccc2)C1c1ccc(OC)cc1 (stereo unspecified) | 1.57% | 36% | 28% | 6.58% | 38.8% | 2.3% | 0.75 | 48.2% | 59.76% | 13.7% | 41.4% | 42.9% | 40.5% | 52.6% | 45% | 37.9% | 45.9% | 10.6% | 30.9% | 20.4% | inhibition in vivo at 10 mg/kg (Rattus norvegicus [20]): 22.9% |
| CCOC(=O)C1=C(C)NC(OC)N(CC(=O)c2ccc(Cl)cc2)C1c1ccccc1 (stereo unspecified) | 0.7% | 36.7% | 28% | 6.49% | 36.6% | 2.35% | 0.45 | 47.8% | 41.66% | 13.8% | 38.2% | 41.5% | 38.4% | 42% | 45% | 37.8% | 46.5% | 9.99% | 30.1% | 20.5% | inhibition in vivo at 10 mg/kg (Rattus norvegicus [20]): 23% |
| CCOC(=O)C1=C(C)NC(OC)N(CC(=O)c2ccc(OC)cc2)C1c1ccccc1 (stereo unspecified) | 1% | 36.8% | 28% | 6.49% | 37.1% | 1.84% | 0.74 | 47.8% | 45.8% | 13.8% | 38.3% | 41.6% | 38.4% | 42.6% | 45.1% | 37.8% | 46.5% | 8.97% | 30.1% | 20.5% | inhibition in vivo at 10 mg/kg (Rattus norvegicus [20]): 23.5% |
| CCOC(=O)C1=C(C)NC(OC)N(CC(=O)c2ccc(Cl)cc2)C1c1ccc(O)cc1 (stereo unspecified) | 1% | 36.7% | 28.4% | 6.36% | 36.6% | 1.43% | 0.45 | 47.8% | 45.66% | 15.1% | 39.6% | 42% | 38.8% | 42% | 44% | 38.3% | 45.5% | 10.3% | 30.1% | 23.1% | inhibition in vivo at 10 mg/kg (Rattus norvegicus [20]): 22.5% |
| CCOC(=O)C1=C(C)NC(OC)N(CC(=O)c2ccc(OC)cc2)C1c1ccc(OC)cc1 (stereo unspecified) | 1.57% | 36% | 27.8% | 6.58% | 37.7% | 3.33% | 0.2 | 48.8% | 51.33% | 15.1% | 40.1% | 41.9% | 39.8% | 47.2% | 46.5% | 39.4% | 48.6% | 12.1% | 31.1% | 21.6% | inhibition in vivo at 10 mg/kg (Rattus norvegicus [20]): 23.5% |
| CCOC(=O)C1=C(C)NC(OC)N(CC(=O)c2ccc(Cl)cc2)C1c1ccc(C)cc1 (stereo unspecified) | 1.61% | 36.8% | 28% | 11.1% | 37.1% | 2.35% | 0.76 | 47.8% | 53.17% | 13.8% | 39.5% | 42% | 38.8% | 47.3% | 44% | 37.8% | 45.7% | 10.5% | 30.4% | 24% | inhibition in vivo at 10 mg/kg (Rattus norvegicus [20]): 22.5% |
